TMEM16A act: mouse TMEM16A channel activation, primary screen. Q8BHY3. B-score at 10 µM. hit rate 0.3% among 340,000. HEK293 TMEM16A/YFP-H148Q/I152L, iodide quench fluorescence; hits give low values;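 active = fluorescence-ratio B-score plate-corrected deviation score at least 3 library SD below zero, with starting fluorescence score within 5 deviations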;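 note: channel opened by trigger with iodide after compound preincubation; score built on the fluorescence ratio of max minus min over baseline; more negative score means more quench and so TMEM16A activation or potentiation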
Target sequence (Q8BHY3 whole entry, looked up): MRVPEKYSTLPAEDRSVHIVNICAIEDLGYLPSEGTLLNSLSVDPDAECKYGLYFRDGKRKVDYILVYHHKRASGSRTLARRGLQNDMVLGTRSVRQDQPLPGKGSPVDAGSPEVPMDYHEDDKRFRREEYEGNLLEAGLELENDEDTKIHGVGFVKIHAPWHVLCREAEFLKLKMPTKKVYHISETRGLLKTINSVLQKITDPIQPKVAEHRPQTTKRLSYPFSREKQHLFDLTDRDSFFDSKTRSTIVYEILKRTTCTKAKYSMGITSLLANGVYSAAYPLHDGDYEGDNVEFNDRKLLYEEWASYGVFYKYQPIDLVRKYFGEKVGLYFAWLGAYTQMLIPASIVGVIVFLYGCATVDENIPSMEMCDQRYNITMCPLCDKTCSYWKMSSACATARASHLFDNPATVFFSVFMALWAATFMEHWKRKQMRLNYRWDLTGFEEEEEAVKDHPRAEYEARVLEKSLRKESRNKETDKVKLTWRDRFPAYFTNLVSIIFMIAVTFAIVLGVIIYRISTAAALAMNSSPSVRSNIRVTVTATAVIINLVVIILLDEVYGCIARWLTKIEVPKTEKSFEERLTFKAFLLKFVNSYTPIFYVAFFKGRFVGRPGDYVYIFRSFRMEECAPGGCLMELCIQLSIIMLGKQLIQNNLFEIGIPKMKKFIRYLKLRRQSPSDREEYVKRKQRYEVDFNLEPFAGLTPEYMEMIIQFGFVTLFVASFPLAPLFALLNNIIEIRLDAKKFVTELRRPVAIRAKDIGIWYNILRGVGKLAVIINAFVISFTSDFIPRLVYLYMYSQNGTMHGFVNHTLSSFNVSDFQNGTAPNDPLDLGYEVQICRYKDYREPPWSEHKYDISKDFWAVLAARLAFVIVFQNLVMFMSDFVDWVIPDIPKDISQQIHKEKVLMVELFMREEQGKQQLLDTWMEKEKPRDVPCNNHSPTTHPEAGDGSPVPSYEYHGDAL
CRFBP-R2 block: blocks CRF-induced signaling of the CRF-BP/CRF-R2 complex. HEK293 CRF-R2/CRF-BP, CRF-induced calcium fluorescence. hit rate 0.59% among 350,000. inhibition, % at 11.8 µM;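 active = inhibition of the ligand-induced calcium signal above about 50% at the single tested concentration, limit read from the data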
TAAR1 agonist: agonists of human TAAR1 | Q96RJ0 | CHO RD-HGA16 TAAR1, Fluo-8 calcium fluorescence; vehicle wells 0%, saturating PEA agonist 100% | activation, % at 3 µM | hit rate 0.99% among 360,000 | AID 624467;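 active = activation above the mean activation of all test compounds in the run plus 3 SD, cut at about 38% in these data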
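Assay system – CHO-derived RD-HGA16 cells with stable Gα16 and human TAAR1 · Compound dosing – one-point dosing at 3 µM (nominal) · Incubation – 17-24 h seeding, 75 min 37 °C dye, 30 min RT · Measured by – kinetic Fluo-8 calcium fluorescence · Control set – DMSO vehicle as 0%, PEA at EC100 as 100% · Repeats – single well for each compound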
TMEM16A inh: mouse TMEM16A channel inhibition, primary screen; HEK293 TMEM16A/YFP iodide influx fluorescence, ionomycin; hit rate 1.2% among 310,000; normalized B-score (activity score, 25-100; higher = stronger inhibition) at 10 µM; Q8BHY3;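 active = ratio plate-corrected score three or more library SD toward inhibition, starting fluorescence score within five deviations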;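 note: score derived from kinetic fluorescence span divided by baseline fluorescence per well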
TAAR1 antagonist: human TAAR1 antagonism; Q96RJ0; CHO RD-HGA16 TAAR1, Fluo-8 calcium fluorescence, antagonist; inhibition, % at 3 µM; hit rate 1.5% among 360,000; AID 624466;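 active = inhibition above a per-plate cutoff, the mean inhibition of test compounds on that plate plus 3 SD, cut at about 49% in these data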;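 note: 0% = DMSO plus EC80 beta-PEA response and 100% = DMSO alone without agonist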
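Material: RD-HGA16 CHO cells with stable hTAAR1 and Gα16; Dosing: single nominal final test compound concentration of 3 µM; Schedule: seeding 17-24 h prior, 75-min 37 °C, 30-min RT dye loading; Detection: kinetic Fluo-8 calcium fluorescence measurement; Measure: % inhibition from peak post-agonist over basal fluorescence ratio; Benchmarks: vehicle and agonist controls.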
CRFBP-R2 agonist: agonists of human CRF-binding protein/CRF-R2 receptor complex | HEK293 CRF-R2/CRF-BP, calcium dye fluorescence (FLIPR); percent of saturating CRF peptide response | activation, % at 13.2 µM | hit rate 0.46% among 350,000 | AID 588473;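 active = activation of at least 50%, plus an integration ratio under a set limit after plate pattern correction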;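 note: plate controls were neutral control wells without compound for no effect and CRF at EC100 for full effect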
An asterisk follows results filed as active; i = inactive; · = not tested or not shown. Rows were chosen to be rich in hits. Some 3.9% of all compounds tested hit in one or more screens of this group.

SMILES	TMEM16A act	CRFBP-R2 block	TAAR1 agonist	TMEM16A inh	TAAR1 antagonist	CRFBP-R2 agonist
COc1cc(NC(=O)CCS(=O)(=O)c2ccc3c(c2)n(C)c(=O)c(=O)n3C)cc(OC)c1	i	16	0	i	-8	1
COC1=CC(=O)C(O)=C(CCCCCCC/C=C/CCCCCCCC2=C(O)C(=O)C=C(OC)C2=O)C1=O	i	4	·	100*	·	-1
CCCCCCN(C(=O)CCCCCN1C(=O)NC(c2ccc(Cl)cc2)C(C(=O)OCc2ccccc2)=C1C)C(C(=O)NCCCC)c1ccc(OCC(=O)OC)c(C(=O)OC)c1 (configuration not stated)	·	·	5	·	14	·
COC1=C(OC)C(=O)C(CCCCCCCCCCO)=C(C)C1=O	·	·	11	·	-16	·
C=CCn1c(=O)c(C(=O)Nc2ccccc2S(N)(=O)=O)c(O)c2ccccc21	i	-20	-1	i	-30	-1
COc1ccc2cc(C(=O)N3CCN(Cc4ccc5c(c4)OCO5)CC3)[nH]c2c1	i	50*	4	i	-1	0
COCCCNc1nc(-c2ccncc2)nc2ccccc12	i	15	7	i	0	-1
Cc1nnc2c(-c3ccccc3)nc3ccccc3n12	-16*	-12	1	i	-9	0
O=C(COC(=O)[C@H](Cc1ccccc1)N1C(=O)c2ccccc2C1=O)Nc1ccc2c(c1)OCO2	i	-38	15	i	56*	0
CCOc1ccc(/C=N/NC(=O)CN2CCCCCCC2)cc1	i	57*	1	i	-10	4
Cn1nc(NC(=O)CC(C)(C)CC(=O)O)c2ccccc21	i	5	2	i	-28	1
C/C(=N\O)C(C)Oc1ccc(Cl)cc1 (configuration not stated)	i	28	6	i	6	-1
CC(C)C(NC(=O)c1ccccc1F)C(=O)NCc1ccc(F)cc1 (configuration not stated)	i	2	2	i	0	0
CC1(CCc2ccc3c(c2)OCO3)NCCc2c1[nH]c1ccccc21 (configuration not stated)	i	-20	49*	i	10	2
COc1cccc(CN(C)C(=O)c2cccc(OCc3ccccc3)c2)c1	i	8	-2	i	9	0
COc1ccccc1N1C(=O)C2C(C(=O)c3ccccc3)=NN(c3ccc(C)cc3)C2C1=O (configuration not stated)	i	-65	19	i	2	91*
CC(CCC(C)C(C)(C)C)[C@@H]1CC[C@H]2C3C[C@H](OS(O)(=S)=S)[C@H]4C[C@H](OS(O)(=S)=S)[C@@H](OS(O)(=S)=S)C[C@]4(C)[C@H]3CC[C@]12C (some centres not stated) (tested in a mixture with another compound)	-11*	30	·	·	·	55*
COc1ccc(OC)c(NC(=O)c2ccccc2NS(=O)(=O)c2cccc3cccnc23)c1	i	74*	2	i	-5	0
O=C(c1cc(-c2cccs2)nc2ccccc12)N1CCN(S(=O)(=O)c2ccccc2)CC1	i	-23	23	i	48	0
C[C@H]1COc2cc(N3CCCC3)ccc2S(=O)(=O)N1	·	·	0	·	-2	·
CC(=O)N1CC(C)Sc2ccc(S(=O)(=O)NCCc3ccccc3)cc21 (configuration not stated)	i	0	44*	i	33	-2
CCOC(=O)c1c(NC(=O)COC(=O)Cc2c[nH]c3ccccc23)sc(C(=O)N(C)C)c1C	i	-9	4	i	14	0
Cc1[nH][nH]c(=O)c1C(c1ccc(-c2ccc(Cl)c(Cl)c2)o1)c1c(C)[nH][nH]c1=O	i	0	32	i	105*	-2
O=C(Nc1ccc(-c2csc(Nc3ccc(Cl)cc3)n2)cc1)c1ccccc1	i	2	4	·	51*	-1
CCOC(=O)C1CCN(C(=O)c2ccc3c(c2)NC(=O)/C(=C\c2ccc(C)cc2)S3)CC1	i	2	4	i	-7	-1
SMILES	TMEM16A act	CRFBP-R2 block	TAAR1 agonist	TMEM16A inh	TAAR1 antagonist	CRFBP-R2 agonist
COc1ccccc1N1CCN(C(=O)c2cc3c(C)nc4ccccc4c3o2)CC1	i	30	5	i	54*	-1
CC(C)CC1NC(=O)c2ccc(Cl)cc2-n2c1nc1ccc(Cl)cc1c2=O (configuration not stated)	·	·	13	·	-11	·
COc1ccc(-c2ccc3oc(-c4ccc(OC)cc4)c(-c4ccc(OC)cc4)c3c2)cc1	i	3	9	i	-3	4
O=C(COC(=O)c1ccccn1)NC(=O)c1ccccc1	i	0	6	·	5	1
COc1cccc(C(=O)Nc2ccc(-c3nc4ccccc4o3)c(O)c2)c1	i	-13	6	i	-10	1
CC12CCC(C)(c3nc4ccccc4nc31)C2(C)C	i	-3	8	i	4	19
COc1ccc(-c2ccc(C(=O)NCc3ccc(N4CCN(C)CC4)cc3)c3occc23)c(C)c1	·	·	21	·	-5	·
Nc1ccc(S(=O)(=O)NC2(C(F)(F)F)NC(=O)N(c3ccccc3F)C2=O)cc1 (configuration not stated)	i	-8	-1	i	2	-1
COc1c(CC=C(C)C)cc(C2CC(=O)c3c(O)cc(O)cc3O2)c(CC=C(C)C)c1O (configuration not stated)	·	1	·	100*	·	-1
O=C(Cc1cn(Cc2cccc(Cl)c2)c2ccccc12)N1CCCCCC1	i	13	1	25*	5	-1
CCOCCCNc1nc2c(C)cccn2c(=O)c1/C=C1\SC(=S)N(C(C)CC)C1=O (configuration not stated)	i	-77	12	i	-2	109*
Cc1onc(-c2ccccc2)c1C(=O)NCc1ccco1	-16*	-3	2	i	5	1
COc1ccc(C2c3ccc(O)cc3Oc3ncn(CCN4CCOCC4)c(=N)c32)cc1OC (configuration not stated)	i	3	0	i	-16	-3
Cc1oc2ccc(OS(C)(=O)=O)cc2c1C(=O)OC(C)C	i	-3	-2	i	-5	0
CC(C)(C)c1ccc(/C=C/C(=O)Nc2ccncc2)cc1	i	-53	3	i	53*	1
CCCCn1nc(C(=O)Nc2ccc(-n3cnnn3)cc2)c2ccccc2c1=O	i	-8	24	·	52*	1
C#CCOCCOCCOCCNc1nc(N2CCOCC2)nc(N2CCN(C(=O)[C@H](C)n3cc(CCCN=C(N)N)nn3)CC2)n1	i	7	20	i	4	1
Cc1cc(C)cc(Nc2cc(=O)n(C3CCCCC3)c(=O)[nH]2)c1	i	6	10	i	22	7
COc1ccc(C(C(=O)NC2CCCCC2)N(C(=O)c2sc(C)nc2C)c2ccc(OC)cc2)cc1 (configuration not stated)	i	64*	0	i	-8	-2

Compound activity (PubChem)
